# According to ChEMBL document CHEMBL1687824, “Overexpression of patA and patB, which encode ABC transporters, is associated with fluoroquinolone resistance in clinical isolates of Streptococcus pneumoniae” (2011):
# Key:
# Streptococcus pneumoniae [1] = assay: Antibacterial activity against fluoroquinolone, dye-resistant Streptococcus pneumoniae by standardized agar doubling dilution method in presence of 20 ug/ml reserpine efflux pump inhibitor; format: functional
# Outline: (§1)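 MIC by agar doubling dilution following BSAC guidelines. Strains grown in brain heart infusion broth 24 h at 37°C in 5% CO2. Where an efflux pump inhibitor applies, MIC redetermined with reserpine at 20 μg/ml or sodium orthovanadate at 50 μM. Synergy taken as a fall in MIC of ≥2 dilutions with inhibitor present. Dye resistance defined relative to R6 (both dyes ≥2 dilutions higher).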
# Streptococcus pneumoniae [2] = assay: Antibacterial activity against fluoroquinolone, dye-resistant Streptococcus pneumoniae by standardized agar doubling dilution method in presence of 50 uM sodium orthovanadate efflux pump inhibitor; format: functional; outline: as §1
# Streptococcus pneumoniae [3] = assay: Antibacterial activity against dye-resistant Streptococcus pneumoniae by standardized agar doubling dilution method in presence of 20 ug/ml reserpine efflux pump inhibitor; format: functional; outline: as §1
# Streptococcus pneumoniae [4] = assay: Antibacterial activity against fluoroquinolone, dye-susceptible Streptococcus pneumoniae by standardized agar doubling dilution method in presence of 20 ug/ml reserpine efflux pump inhibitor; format: functional; outline: as §1
# Streptococcus pneumoniae [5] = assay: Antibacterial activity against fluoroquinolone, dye-resistant Streptococcus pneumoniae M50 overexpressing patA, patB by standardized agar doubling dilution method; format: functional; outline: as §1
# Streptococcus pneumoniae [6] = assay: Antibacterial activity against Streptococcus pneumoniae M50B overexpressing patA, patB and inactivated patB with single mutation by standardized agar doubling dilution method; format: functional
# Outline: (§2)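 MICs were determined by agar doubling dilution following BSAC guidelines, with no efflux inhibitor. Strains were grown in brain heart infusion broth for 24 h at 37°C in 5% CO2. Species identity was confirmed by Gram stain, optochin sensitivity and capsule test. Control strain R6 was tested alongside.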
# Streptococcus pneumoniae [7] = assay: Antibacterial activity against fluoroquinolone, dye-resistant Streptococcus pneumoniae M86 overexpressing patA, patB by standardized agar doubling dilution method; format: functional; outline: as §1
# Streptococcus pneumoniae [8] = assay: Antibacterial activity against fluoroquinolone, dye-resistant Streptococcus pneumoniae M296 overexpressing patA, patB by standardized agar doubling dilution method; format: functional; outline: as §1
# Streptococcus pneumoniae [9] = assay: Antibacterial activity against Streptococcus pneumoniae M304 overexpressing patA, patB and inactivated patA with single mutation by standardized agar doubling dilution method; format: functional
# Outline: (§3)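 MICs determined by BSAC standardized agar doubling dilution. Strains were grown in brain heart infusion broth for 24 h at 37°C in 5% CO2. Inhibitor arms had reserpine at 20 μg/ml or sodium orthovanadate at 50 μM in the agar. Mutants were made by transforming magellan2 insertion amplimers into clinical isolates and selecting on spectinomycin 100 mg/liter, with a no-DNA spontaneous-mutation control.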
# Streptococcus pneumoniae [10] = assay: Antibacterial activity against fluoroquinolone-resistant Streptococcus pneumoniae M97 FQ-R overexpressing patA, patB by standardized agar doubling dilution method; format: functional
# Outline: (§4)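 MIC by agar doubling dilution per BSAC guidelines; strains pregrown in brain heart infusion broth 24 h, 37°C, 5% CO2. MICs measured alone and with efflux pump inhibitors reserpine (20 μg/ml) or sodium orthovanadate (50 μM); synergy defined as ≥2-dilution MIC reduction in presence of inhibitor.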
# Streptococcus pneumoniae [11] = assay: Antibacterial activity against Streptococcus pneumoniae M306 overexpressing patA, patB and inactivated patB with single mutation by standardized agar doubling dilution method; format: functional; outline: as §3
# Streptococcus pneumoniae [12] = assay: Antibacterial activity against Streptococcus pneumoniae M307 overexpressing patA, patB and inactivated patB with single mutation by standardized agar doubling dilution method; format: functional; outline: as §3
# Streptococcus pneumoniae [13] = assay: Antibacterial activity against fluoroquinolone-resistant Streptococcus pneumoniae M100 FQ-R overexpressing patA, patB by standardized agar doubling dilution method; format: functional; outline: as §4
# Streptococcus pneumoniae [14] = assay: Antibacterial activity against dye-resistant Streptococcus pneumoniae M55 DR overexpressing patA, patB by standardized agar doubling dilution method; format: functional; outline: as §2
# Streptococcus pneumoniae [15] = assay: Antibacterial activity against fluoroquinolone, dye-resistant Streptococcus pneumoniae M45 overexpressing patA, patB by standardized agar doubling dilution method in presence of 20 ug/ml reserpine efflux pump inhibitor; format: functional; outline: as §1
# Streptococcus pneumoniae [16] = assay: Antibacterial activity against Streptococcus pneumoniae M301 overexpressing patA, patB and inactivated patA with single mutation by standardized agar doubling dilution method in presence of 20 ug/ml reserpine efflux pump inhibitor; format: functional; outline: as §3
# Streptococcus pneumoniae [17] = assay: Antibacterial activity against Streptococcus pneumoniae M304 overexpressing patA, patB and inactivated patA with single mutation by standardized agar doubling dilution method in presence of 20 ug/ml reserpine efflux pump inhibitor; format: functional; outline: as §3
# Streptococcus pneumoniae [18] = assay: Antibacterial activity against Streptococcus pneumoniae M319 overexpressing patA, patB and inactivated patB with single mutation by standardized agar doubling dilution method in presence of 20 ug/ml reserpine efflux pump inhibitor; format: functional
# Outline: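 MICs were determined by BSAC agar doubling dilution in the presence of reserpine at 20 μg/ml. Strains were grown in BHI broth for 24 h at 37°C in 5% CO2, with R6 as control. Synergy was defined as an MIC drop of ≥2 dilutions with the inhibitor.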
# Streptococcus pneumoniae [19] = assay: Antibacterial activity against Streptococcus pneumoniae M302 overexpressing patA, patB and inactivated patA with single mutation by standardized agar doubling dilution method in presence of 20 ug/ml reserpine efflux pump inhibitor; format: functional; outline: as §3
# Streptococcus pneumoniae [20] = assay: Antibacterial activity against Streptococcus pneumoniae M311 overexpressing patA, patB and inactivated patA with single mutation by standardized agar doubling dilution method in presence of 50 uM sodium orthovanadate efflux pump inhibitor; format: functional; outline: as §3
# Streptococcus pneumoniae [21] = assay: Antibacterial activity against fluoroquinolone-resistant Streptococcus pneumoniae M79 FQ-R overexpressing patA, patB by standardized agar doubling dilution method in presence of 50 uM sodium orthovanadate efflux pump inhibitor; format: functional
# Outline: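 Clinical S. pneumoniae isolates grown in BHI broth 24 h at 37°C in 5% CO2. MICs by agar doubling dilution per BSAC guidelines, alone or with efflux inhibitor reserpine (20 μg/ml) or sodium orthovanadate (50 μM). Synergy defined as ≥2-dilution MIC reduction in presence of inhibitor.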
# Streptococcus pneumoniae [22] = assay: Antibacterial activity against Streptococcus pneumoniae M318 overexpressing patA, patB and inactivated patA with single mutation by standardized agar doubling dilution method in presence of 50 uM sodium orthovanadate efflux pump inhibitor; format: functional
# Outline: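 MICs were determined by BSAC agar doubling dilution in the presence of sodium orthovanadate at 50 μM. Cultures were grown in BHI broth for 24 h at 37°C in 5% CO2, with R6 as control. Synergy was defined as an MIC reduction of ≥2 dilutions with the inhibitor present.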
# Streptococcus pneumoniae [23] = assay: Antibacterial activity against fluoroquinolone-resistant Streptococcus pneumoniae M97 FQ-R overexpressing patA, patB by standardized agar doubling dilution method in presence of 50 uM sodium orthovanadate efflux pump inhibitor; format: functional; outline: as §4
# Streptococcus pneumoniae [24] = assay: Antibacterial activity against fluoroquinolone-resistant Streptococcus pneumoniae M100 FQ-R overexpressing patA, patB by standardized agar doubling dilution method in presence of 50 uM sodium orthovanadate efflux pump inhibitor; format: functional; outline: as §4
# Streptococcus pneumoniae [25] = assay: Antibacterial activity against Streptococcus pneumoniae M309 overexpressing patA, patB and inactivated patB with single mutation by standardized agar doubling dilution method in presence of 50 uM sodium orthovanadate efflux pump inhibitor; format: functional; outline: as §3
# Streptococcus pneumoniae [26] = assay: Antibacterial activity against Streptococcus pneumoniae M298 overexpressing patA, patB and inactivated patA with single mutation by standardized agar doubling dilution method
# Streptococcus pneumoniae [27] = assay: Antibacterial activity against Streptococcus pneumoniae M298 overexpressing patA, patB and inactivated patA with single mutation by standardized agar doubling dilution method in presence of 50 uM sodium orthovanadate efflux pump inhibitor
Structure (SMILES),MIC90 (Streptococcus pneumoniae [1]) [µg/mL],MIC90 (Streptococcus pneumoniae [2]) [µg/mL],MIC90 (Streptococcus pneumoniae [3]) [µg/mL],MIC90 (Streptococcus pneumoniae [4]) [µg/mL],MIC (Streptococcus pneumoniae [5]) [µg/mL],MIC (Streptococcus pneumoniae [6]) [µg/mL],MIC (Streptococcus pneumoniae [7]) [µg/mL],MIC (Streptococcus pneumoniae [8]) [µg/mL],MIC (Streptococcus pneumoniae [9]) [µg/mL],MIC (Streptococcus pneumoniae [10]) [µg/mL],MIC (Streptococcus pneumoniae [11]) [µg/mL],MIC (Streptococcus pneumoniae [12]) [µg/mL],MIC (Streptococcus pneumoniae [13]) [µg/mL],MIC (Streptococcus pneumoniae [14]) [µg/mL],MIC (Streptococcus pneumoniae [15]) [µg/mL],MIC (Streptococcus pneumoniae [16]) [µg/mL],MIC (Streptococcus pneumoniae [17]) [µg/mL],MIC (Streptococcus pneumoniae [18]) [µg/mL],MIC (Streptococcus pneumoniae [19]) [µg/mL],MIC (Streptococcus pneumoniae [20]) [µg/mL],other results
CC[n+]1c(-c2ccccc2)c2cc(N)ccc2c2ccc(N)cc21.[Br-] [HOMIDIUM BROMIDE],0.5,1,0.5,0.25,4,0.5,4,8,0.5,4,0.25,2,4,16,0.5,0.5,0.5,0.5,0.5,8,MIC (Streptococcus pneumoniae [3]): 0.5 µg/mL; MIC (Streptococcus pneumoniae [21]): 0.5 µg/mL; MIC (Streptococcus pneumoniae [22]): 0.5 µg/mL; MIC (Streptococcus pneumoniae [23]): 1 µg/mL; MIC (Streptococcus pneumoniae [24]): 1 µg/mL; MIC (Streptococcus pneumoniae [25]): 8 µg/mL; MIC (Streptococcus pneumoniae [26]): 0.5 µg/mL; MIC (Streptococcus pneumoniae [27]): 0.5 µg/mL
O=C(O)c1cn(C2CC2)c2cc(N3CCNCC3)c(F)cc2c1=O [CIPROFLOXACIN],4,8,0.5,0.5,64,4,2,2,4,8,4,8,8,0.25,1,8,1,16,4,4,MIC (Streptococcus pneumoniae [21]): 16 µg/mL; MIC (Streptococcus pneumoniae [22]): 16 µg/mL; MIC (Streptococcus pneumoniae [23]): 8 µg/mL; MIC (Streptococcus pneumoniae [24]): 1 µg/mL; MIC (Streptococcus pneumoniae [25]): 2 µg/mL; MIC (Streptococcus pneumoniae [26]): 8 µg/mL; MIC (Streptococcus pneumoniae [27]): 8 µg/mL
